# Experimental data reported in PubChem BioAssay AID624466 (The Scripps Research Institute Molecular Screening Center, 2012).
# Hit rate of the full screen: of about 360,000 compounds, about 5,400 (1.5%) were called active. This is one part of a sample in which actives are shown more often than they occur.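 How the source made its calls: active means inhibition above a per-plate cutoff, the mean inhibition of test compounds on that plate plus 3 SD (cut at about 49% in these data); inactive means the rest.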
# Biological target: Trace amine-associated receptor 1 (Homo sapiens) (UniProt Q96RJ0)
# Assay: blockers of beta-PEA-driven TAAR1 calcium signal – Fluo-8 calcium fluorescence, CHO RD-HGA16 cells, primary screen (AID 624466);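 further: 0% = DMSO plus EC80 beta-PEA response and 100% = DMSO alone without agonist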
# Conditions: CHO RD-HGA16 TAAR1, Fluo-8 calcium fluorescence, antagonist; at 3 µM; stronger effect = higher value
# Procedure, shortened: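 System: RD-HGA16 CHO cells with stable hTAAR1 and Gα16 | Probe or stimulus: EC80 β-phenethylamine stimulus | Dosing: 3 µM, single point | Times: Dye loading 75 min at 37 °C, then 30 min room temperature | Measured by: Fluo-8 calcium-sensitive fluorescence | Read-out basis: % inhibition of agonist calcium response | Replicates: n of 1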
# Trace amine-associated receptor 1 (Homo sapiens), sequence (Q96RJ0 whole entry, looked up): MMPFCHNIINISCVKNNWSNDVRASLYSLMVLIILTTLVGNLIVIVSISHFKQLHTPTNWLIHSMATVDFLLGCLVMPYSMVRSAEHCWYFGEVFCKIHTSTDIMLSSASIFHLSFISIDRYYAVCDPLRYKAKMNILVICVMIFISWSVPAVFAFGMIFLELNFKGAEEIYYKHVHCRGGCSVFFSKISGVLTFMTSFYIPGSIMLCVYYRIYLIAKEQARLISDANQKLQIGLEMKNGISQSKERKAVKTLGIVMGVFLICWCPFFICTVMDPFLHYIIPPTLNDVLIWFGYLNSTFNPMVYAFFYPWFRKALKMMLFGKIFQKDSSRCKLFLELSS
row,SMILES,inhibition
1,COc1ccc2[nH]c(C(=O)N/N=C/c3cc(OC)c(OC)c(OC)c3)cc2c1,50.5% (active)
2,COc1ccc(-c2cc(C(=O)N(C)Cc3ccccc3)c3ccccc3n2)cc1,62.6% (active)
3,COc1cc(C#Cc2ccc3cc(CCCO)oc(=O)c3c2)cc(OC)c1,26.9% (inactive)
4,CCCCC(=O)NNC(=S)NC(=O)C(c1ccccc1)c1ccccc1,106% (active)
5,Cc1cc(OCCCN2CCN(Cc3ccccc3)CC2)ccc1[N+](=O)[O-],-20.9% (inactive)
6,COc1ccc(NC(=O)C2=C(C)NC(=O)NC2c2ccccc2[N+](=O)[O-])cc1 (stereo not drawn),1.55% (inactive)
7,COc1ccc(OC)c(Nc2nc3ccccc3n3cnnc23)c1,-3.9% (inactive)
8,Cc1onc(-c2ccccc2Cl)c1C(=O)OCc1nnc(-c2ccccc2)o1,14.8% (inactive)
9,CCOCCCN1C(=O)CN(C2CCCCC2)C(=O)C1c1ccc(OCC)c(OC)c1 (stereo not drawn),11.2% (inactive)
10,O=S1(=O)CC(N2CCN(Cc3ccccc3F)CC2)CN1Cc1cn(Cc2cccc(C(F)(F)F)c2)nn1 (stereo not drawn),-13% (inactive)
11,O=C(NCCN1CCOCC1)c1ccccc1N1C(=O)[C@@H]2Cc3c([nH]c4ccccc34)C(c3cccc(Cl)c3)N2C1=O (stereo partly drawn),68.8% (active)
12,CC1CCCN(c2cccc3c2S(=O)(=O)N(Cc2ccc(F)cc2)[C@@H](C)[C@H](c2ccccc2)O3)C1 (stereo partly drawn),-13.7% (inactive)
13,O=C(NN=Cc1ccco1)C(=O)Nc1ccc(Cl)c([N+](=O)[O-])c1,8.28% (inactive)
14,CN(C)S(=O)(=O)c1cccc(NC(=O)COC(=O)c2cc(=O)[nH]c(=O)[nH]2)c1,-12.5% (inactive)
15,COc1ccc(C(=O)C(C)OC(=O)c2cccc(S(=O)(=O)Nc3c(C)n(C)n(-c4ccccc4)c3=O)c2)cc1 (stereo not drawn),-15.1% (inactive)
16,NC(=O)COc1ccc(/C=N/NC(=O)C2CCCN2S(=O)(=O)c2ccc(Cl)cc2)cc1 (stereo not drawn),15.8% (inactive)
17,Cc1ccc(NC(=O)N2c3ccccc3SC2c2ccco2)c(C)c1 (stereo not drawn),-10.8% (inactive)
18,COc1ccc(/C=C/C(=O)Nc2ccc(C34CC5CC(CC(O)(C5)C3)C4)cc2)cc1OC,71.5% (active)
19,COc1ccc(CN(C)C(=O)Cc2ccsc2)c(OC)c1OC,-26.8% (inactive)
20,CC(C)C[C@@H](COCc1ccc(Cl)cc1)N1CCN(C(=O)c2ccc(Cl)cc2Cl)CCC1=O,15.1% (inactive)
21,CCOc1cc(NC(=S)NCc2ccco2)c(OCC)cc1NC(=O)c1ccco1,9.19% (inactive)
22,Cc1ccc(C(=O)N/C(=C\c2cn(S(=O)(=O)N(C)C)c3ccccc23)C(=O)N2CCCC2)cc1,39.7% (inactive)

row,SMILES,inhibition
1,Cc1nc(SCC(=O)c2ccccc2)c([N+](=O)[O-])[nH]1,8.14% (inactive)
2,CCNC(=O)c1cc2c(c(-c3cccc(-c4cncnc4)c3)n1)[C@H](CCO)N(C(C)=O)C2,-0.11% (inactive)
3,Cc1ccccc1NC(=O)Cc1nc(COC(=O)c2cccnc2Cl)cs1,10.4% (inactive)
4,Cc1ccc(SCC(=O)Nc2ccc3c(c2)OCCO3)cc1,-11.4% (inactive)
5,CCOc1ccc(NC(=O)N2CC=C(n3c(=O)[nH]c4ccccc43)CC2)cc1,62% (active)
6,Cc1ccc(C)c(NS(=O)(=O)c2c(C)[nH]c(C)c2C(=O)N2CCCCC2)c1,-30.8% (inactive)
7,Cc1nnc(SCC(=O)NC(=O)NC2CCCC2)n1N,-8.31% (inactive)
8,O=C1NC[C@@H](CCCCN2CCN(CCc3ccc(O)cc3)C(=O)C2=O)N(CC2CCCCC2)C1=O,3.12% (inactive)
9,O=c1[nH]c(CSc2ncc(-c3ccc(F)cc3)n2Cc2ccco2)nc2ccccc12,67.8% (active)
10,COC(=O)C1=C(C)N(Cc2ccccc2C(F)(F)F)C(=NCC2CC2)NC1c1cccc(Cl)c1 (stereo not drawn),1.62% (inactive)
11,O=C(CSc1nnc(-c2ccco2)o1)NCC(=O)c1ccccc1,-36% (inactive)
12,COc1ccc(CC(N)c2csc(NC(=O)NC(c3ccccc3)c3ccccc3)n2)cc1 (stereo not drawn),12.4% (inactive)
13,c1ccc2c(c1)CCc1snnc1-2,-2.49% (inactive)
14,COc1ccccc1CC1(C)C(=O)Nc2ccc(OC(F)(F)F)cc21 (stereo not drawn),-12.2% (inactive)
15,NC(=O)c1oc2ccccc2c1NC(=O)Cc1ccccc1,7.4% (inactive)
16,COC(=O)[C@H]1Cc2cnoc2C[C@]1(C)C(=O)O,-4.37% (inactive)
17,COc1ccc(C(=O)NC2CCCc3c2cnn3-c2cccc(C)c2C)c(OC)n1 (stereo not drawn),62.1% (active)
18,O=C(CN1C(=O)c2cccnc2Oc2ccc(Cl)cc21)NCCc1ccccc1,12.2% (inactive)
19,Cc1cc(S(=O)(=O)N2CCOCC2)ccc1OCC(=O)Nc1cccc(C(F)(F)F)c1,30.6% (inactive)
20,Nc1c(C(=O)c2cccs2)sc2nsc(SCCN3CCCCC3)c12,61.2% (active)
21,CCCn1nc(C(=O)Nc2ccc3nc(C)sc3c2)c2ccccc2c1=O,-20.5% (inactive)
22,Cc1ccn2c(=O)c(C(=O)NCCC3=CCCCC3)c(O)nc2c1,64.5% (active)

row,SMILES,inhibition
1,CCOC(=O)[C@]12CCC=C1N(Cc1cccc3ccccc13)C(=O)[C@H](CC(=O)NCc1cccc(C(F)(F)F)c1)C2,-4.64% (inactive)
2,Cc1ccc(S(=O)(=O)N(c2cccc(C)c2)C2CCS(=O)(=O)C2)cc1 (stereo not drawn),-4.68% (inactive)
3,Cc1ccccc1NC(=S)NC(=O)Cc1ccc(Cl)cc1,91.6% (active)
4,CCc1ccc2c(c1)NC(=O)C2(C)Cc1ccc(OC(F)(F)F)cc1 (stereo not drawn),55.2% (active)
5,COC(=O)c1cc2c(c3c4ccccc4n(S(=O)(=O)c4cccc(C)c4)c13)C(=O)N(Cc1ccccc1)C2,-30.3% (inactive)
6,O=C(CSc1nc(-c2ccco2)cc(C(F)(F)F)n1)NCc1cccs1,58.2% (active)
7,CCCCNC(=O)CSc1nc2ccc(NC(=O)CSc3nnc(N)s3)cc2s1,14.2% (inactive)
8,CC/C(=N/Nc1ccccc1)c1cnnc(SC)n1,74.9% (active)
9,COc1cc(C2CC(=O)Oc3cc(OC)c(OC)c(OC)c32)cc(OC)c1OC (stereo not drawn),3.9% (inactive)
10,CC(C)Oc1cc(F)ccc1-c1cc(C(=O)Nc2cccc(Cl)c2)[nH]n1,42.5% (inactive)
11,Cc1ccc(-c2nc3c(C)cc(Br)cn3c2Cc2ccccc2)cc1,-21.5% (inactive)
12,COc1ccc(/C=C/C(=O)c2c(O)cc(OC)cc2OC)cc1,1.09% (inactive)
13,CSCCC(NC(=O)COc1ccccc1)C(=O)Nc1ccc(C)cc1 (stereo not drawn),-10.3% (inactive)
14,COc1ccccc1-c1ccc([C@@H]2C[C@H]3[C@H](CON3C)CN2S(=O)(=O)c2cc(Cl)cc(Cl)c2)cc1,-24.5% (inactive)
15,Cc1cccc(C(=O)Nc2ccc(Oc3cnccn3)cc2)c1,-6.75% (inactive)
16,COC(=O)[C@@]1(Sc2ccc(C)cc2)CC(=O)N(c2cccc(SC)c2)[C@@H]1c1ccccc1,67.8% (active)
17,CC(C)(C)NC(=O)c1cccc(NC(=O)Cc2ccc(Br)cc2)c1,-5.95% (inactive)
18,O=C1NC[C@H](CCCCN2C[C@H](Cc3ccccc3)N(Cc3ccccc3)C(=O)C2=O)N(CCc2ccc(O)cc2)C1=O,-9.2% (inactive)
19,Cc1[nH]c2ccccc2c1CC(=O)Nc1ccc(Nc2cccnc2)c(-c2cccc(Cl)c2)c1,-0.4% (inactive)
20,COC(=O)C1=C(C)N(Cc2ccc(C(F)(F)F)cc2)C(=NCc2ccccc2)NC1c1ccccc1C(F)(F)F (stereo not drawn),-9.36% (inactive)
21,CNC(=O)C1CC(=O)N(Cc2ccc3c(c2)OCO3)C(=Nc2ccc(F)cc2)S1 (stereo not drawn),11.3% (inactive)
22,CCC(C)CN1C(=O)CN(S(C)(=O)=O)CC1(C)C(=O)Nc1ccc2c(c1)OCCO2 (stereo not drawn),-7.39% (inactive)

row,SMILES,inhibition
1,COC(=O)C1=C(C)N(Cc2cccc(C(F)(F)F)c2)C(=NCc2cccc(C(F)(F)F)c2)NC1c1ccccc1C(F)(F)F (stereo not drawn),-30.9% (inactive)
2,CSCCC(NC(=O)COc1ccccc1)C(=O)OCCOc1ccc(F)cc1 (stereo not drawn),37.1% (inactive)
3,C/C(=N\Nc1ccccc1)c1cccs1,8.01% (inactive)
4,Fc1ccc(NC(=S)N2CCc3[nH]c4ccccc4c3C2)cc1,60.8% (active)
5,CC1CCCCN1C(=S)NCc1ccccc1 (stereo not drawn),-12.2% (inactive)
6,COc1ccc(CCNC(=O)C(=O)NCC2OCCN2S(=O)(=O)c2ccc(F)cc2)cc1OC (stereo not drawn),-12% (inactive)
7,CCN1CCN(C(=O)c2cc3cc4ccc(OC)cc4nc3s2)CC1,0.15% (inactive)
8,Nc1ccn([C@@H]2O[C@H](C(=O)N[C@H]3CCCCNC3=O)[C@@H](O)[C@H]2O)c(=O)n1,21.5% (inactive)
9,CCCCNc1ccc(C(=O)Nc2cccc(C)n2)cc1[N+](=O)[O-],24.1% (inactive)
10,CCN(CC(=O)Nc1ccc2c(c1)OCO2)S(=O)(=O)c1ccccc1,7.44% (inactive)
11,COc1cccc(N(C(=O)C2COc3ccccc3O2)C(C(=O)NC2CCCCC2)c2ccc(O)cc2)c1 (stereo not drawn),-14.6% (inactive)
12,COc1ccc2[nH]cc(/C=C(/C#N)S(=O)(=O)c3ccccc3)c2c1,51% (active)
13,O=C1N[C@@H](c2ccccc2)COC(=O)[C@H](Cc2ccc(F)cc2)C/C=C\C[C@@H]1CC(=O)N(CCO)Cc1ccccc1,42.8% (inactive)
14,CN1CCN(C(=O)c2ccc(NC(=O)c3ccc(Br)o3)cc2)CC1,-4.9% (inactive)
15,CC(C)n1ncc2c(C(=O)Nc3ccc(CC#N)cc3)cc(C3CC3)nc21,35.5% (inactive)
16,Cc1ccc(Cn2c(C)c(C(=O)NCc3ccccc3C(F)(F)F)sc2=O)cc1,24% (inactive)
17,CC1(C)OC(=O)C2=C(C[C@@H](C3CC3)O[C@H]2CCc2cccc(Cl)c2)O1,-4.58% (inactive)
18,O=S(=O)(NCC1CCCO1)c1cnc(Cl)c(Cl)c1 (stereo not drawn),12.4% (inactive)
19,Cc1cc(Cl)c(S(=O)(=O)NCc2cccnc2)cc1OCC(N)=O,-0.54% (inactive)
20,CC(C)(C)n1ncc2c(=O)n(Cc3ccc(Cl)cc3)cnc21,18.1% (inactive)
21,O=C(O)C1CCCN(S(=O)(=O)c2cccc3cccnc23)C1 (stereo not drawn),-9.13% (inactive)
22,COc1ccc(CNC(=O)[C@H](Cc2c[nH]c3ccccc23)NC(C)=O)cc1OC,-1.22% (inactive)
